Measurements: ChEMBL document CHEMBL1154735, “A strategy to minimize reactive metabolite formation: discovery of (S)-4-(1-cyclopropyl-2-methoxyethyl)-6-[6-(difluoromethoxy)-2,5-dimethylpyridin-3-ylamino]-5-oxo-4,5-dihydropyrazine-2-carbonitrile as a potent, orally bioavailable corticotropin-releasing factor-1 receptor antagonist” (J Med Chem, 2009)
≈ marks a conversion by molar mass, not a printed value.

Assays:
[1] = target: T1, Corticotropin-releasing factor receptor 1 (Rattus norvegicus, UniProt P35353); test: Displacement of [125I]Tyr-o-CRF from CRF1 receptor in rat frontal cortex homogenate by binding titration assay; assay type: tissue-based
T1 sequence (P35353 whole entry): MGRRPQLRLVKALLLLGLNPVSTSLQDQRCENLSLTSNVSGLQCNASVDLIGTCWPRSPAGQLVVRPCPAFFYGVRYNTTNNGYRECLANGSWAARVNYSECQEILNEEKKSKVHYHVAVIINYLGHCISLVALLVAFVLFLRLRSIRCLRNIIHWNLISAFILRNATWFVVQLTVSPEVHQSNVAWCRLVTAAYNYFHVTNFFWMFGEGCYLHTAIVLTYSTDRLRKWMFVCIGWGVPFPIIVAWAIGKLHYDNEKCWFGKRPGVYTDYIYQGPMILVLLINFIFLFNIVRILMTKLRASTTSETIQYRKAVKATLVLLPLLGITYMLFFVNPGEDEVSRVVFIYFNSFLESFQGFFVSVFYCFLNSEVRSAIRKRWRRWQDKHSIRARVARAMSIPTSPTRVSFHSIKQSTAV

[2] = Metabolic stability in human liver microsomes assessed as compound remaining at 3 uM after 10 mins by HPLC/UV/MS analysis; assay type: ADME, Microsome; conditions: read-out: Stability
[3] = Metabolic stability in rat liver microsomes assessed as compound remaining at 3 uM after 10 mins by HPLC/UV/MS analysis; assay type: ADME, Microsome; conditions: read-out: Stability
In short: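 Pooled human or rat liver microsomes (1 mg/mL protein) with 3 μM compound and 1.3 mM NADPH in 100 mM sodium phosphate pH 7.4 at 37 °C; final 0.015% DMSO, 0.985% acetonitrile; stopped at 0 and 10 min, percent remaining by LC/MS/MS.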

[4] = Metabolic stability in NADPH-fortified human liver microsomes assessed as parent compound remaining at 10 uM after 30 mins by HPLC/UV/MS analysis; assay type: ADME, Microsome; conditions: read-out: Stability
In short: (§1)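 Pooled rat or human liver microsomes 1 mg/mL, 10 μM substrate, 100 mM potassium phosphate pH 7.4, 37 °C, started with NADPH-regenerating system (1.3 mM NADP+, 3.3 mM glucose-6-phosphate, 3.3 mM MgCl2, 0.5 U/mL G6PDH); GSH 5 mM in trapping runs. Sampled 0 and 30 min, acetonitrile quench; abundance as UV peak area (330–340 nm) fraction of all drug-related components by HPLC/UV/MS.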

[5] = tested on: Liver microsomes; test: Metabolic stability in NADPH-fortified human liver microsomes assessed as pyrazinone oxidation metabolite formation at 10 uM after 30 mins by HPLC/UV/MS analysis; assay type: ADME, Microsome; conditions: 0.5 h; in short: as §1
[6] = tested on: Liver microsomes; test: Metabolic stability in NADPH-fortified human liver microsomes assessed as GSH adduct formation at 10 uM after 30 mins by HPLC/UV/MS analysis; assay type: ADME, Microsome; conditions: 0.5 h; in short: as §1
[7] = Metabolic stability in NADPH-fortified rat liver microsomes assessed as parent compound remaining at 10 uM after 30 mins by HPLC/UV/MS analysis; assay type: ADME, Microsome; conditions: read-out: Stability; in short: as §1
[8] = tested on: Liver microsomes; test: Metabolic stability in NADPH-fortified rat liver microsomes assessed as pyrazinone oxidation metabolite formation at 10 uM after 30 mins by HPLC/UV/MS analysis; assay type: ADME, Microsome; conditions: 0.5 h; in short: as §1
[9] = tested on: Liver microsomes; test: Metabolic stability in NADPH-fortified rat liver microsomes assessed as GSH adduct formation at 10 uM after 30 mins by HPLC/UV/MS analysis; assay type: ADME, Microsome; conditions: 0.5 h; in short: as §1
[10] = Clearance in Sprague-Dawley rat at 2 mg/kg, iv after 0.17 to 24 hrs by LC/MS/MS analysis; assay type: ADME, organism-based; set-up: dose 2 mg/kg, route intravenous; conditions: in vivo
[11] = Volume of distribution at steady state in Sprague-Dawley rat at 2 mg/kg, iv after 0.17 to 24 hrs by LC/MS/MS analysis; assay type: ADME, organism-based; set-up: dose 2 mg/kg, route intravenous; conditions: in vivo, read-out: Vdss
In short: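 Sprague–Dawley rats (n = 3) dosed 2 mg/kg iv in PEG:ethanol 90:10 (v/v) at 1 mL/kg. Plasma stored at –20 °C and quantified by LC/MS/MS after acetonitrile precipitation with internal standard.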

[12] = Half life in Sprague-Dawley rat at 2 mg/kg, iv by LC/MS/MS analysis; assay type: ADME, organism-based; set-up: dose 2 mg/kg, route intravenous; conditions: in vivo
[13] = AUC in Sprague-Dawley rat at 10 mg/kg, po dosed as aqueous suspension of Labrafil M 1944CS/DMAC/polysorbate 80, 85:10:5 (v/v) after 0.25 to 24 hrs by LC/MS/MS analysis; assay type: ADME, organism-based; set-up: time 0.25-24 hr, dose 10 mg/kg, route oral; conditions: plasma
[14] = Cmax in Sprague-Dawley rat at 10 mg/kg, po dosed as aqueous suspension of Labrafil M 1944CS/DMAC/polysorbate 80, 85:10:5 (v/v) after 2 to 4 hrs by LC/MS/MS analysis; assay type: ADME, organism-based; set-up: dose 10 mg/kg, route oral; conditions: in vivo
[15] = Oral bioavailability in Sprague-Dawley rat at 10 mg/kg dosed as aqueous suspension of Labrafil M 1944CS/DMAC/polysorbate 80, 85:10:5 (v/v) after 0.25 to 24 hrs by LC/MS/MS analysis; assay type: ADME, organism-based; conditions: in vivo
[16] = Fraction unbound in human serum after 3 to 7 hrs by equilibrium dialysis; assay type: ADME, cell-free
In short: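 Human serum spiked with compound, equilibrium-dialysed against isotonic phosphate buffer for 3 or 7 h (depending on system) at 37 °C; both sides measured by LC/MS/MS, unbound fraction as buffer/serum concentration ratio.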

[17] = AUC in Sprague-Dawley rat at 10 mg/kg, po dosed as aqueous suspension of 1% polysorbate 80 in 0.5% methylcellulose after 0.25 to 24 hrs by LC/MS/MS analysis; assay type: ADME, organism-based; set-up: time upper 24 hr, time lower 0.25 hr, dose 10 mg/kg, route oral; conditions: in vivo
[18] = Cmax in Sprague-Dawley rat at 10 mg/kg, po dosed as aqueous suspension of 1% polysorbate 80 in 0.5% methylcellulose after 2 to 4 hrs by LC/MS/MS analysis; assay type: ADME, organism-based; set-up: dose 10 mg/kg, route oral; conditions: in vivo
[19] = Oral bioavailability in Sprague-Dawley rat at 10 mg/kg dosed as aqueous suspension of 1% polysorbate 80 in 0.5% methylcellulose after 0.25 to 24 hrs by LC/MS/MS analysis; assay type: ADME, organism-based; conditions: in vivo
[20] = Octanol-water partition coefficient, log D at pH 7.4; assay type: physicochemical
In short: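 Partitioning between octanol and water at pH 7.4.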

[21] = Aqueous solubility at pH 6.5; assay type: physicochemical
[22] = Aqueous solubility at pH 1; assay type: physicochemical
[23] = Dissociation constant, pKa by spectrophotometric titration method; assay type: physicochemical
In short: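 Spectrophotometric titration over pH 2–11 in varying acetonitrile/water mixtures, extrapolated to 0% cosolvent.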

Structure (SMILES) | IC50 [1] [nM] | remaining at 10 min, 3 µM [2] [%] | remaining at 10 min, 3 µM [3] [%] | clearance [10] [mL/min/kg] | Vd [11] [L/kg] | half-life [12] [h] | AUC [13] [µM·h] | Cmax [14] [nM] | bioavailability [15] [%] | fraction unbound [16] | further results
COC[C@H](C1CC1)n1cc(C#N)nc(Nc2cc(C)c(OC)nc2C)c1=O | 12 | 60 | 51 |  |  |  |  |  |  |  | 
CC[C@H](C1CC1)n1cc(Cl)nc(Nc2cc(C)c(OC)nc2C)c1=O | 0.28 | 51 | 5 |  |  |  |  |  |  |  | 
COC[C@@H](C)n1cc(Cl)nc(Nc2cc(C)c(OC)nc2C)c1=O | 14 | 39 | 8 |  |  |  |  |  |  |  | 
C[C@@H](C1CC1)n1cc(Cl)nc(Nc2c(Cl)cc(OC(F)F)cc2Cl)c1=O |  |  |  |  |  |  |  |  |  |  | remaining at 0.5 h, 10 µM [4]: 85%; Activity [5]: 12%; Activity [6]: 2%; remaining at 0.5 h, 10 µM [7]: 74%; Activity [8]: 20%; Activity [9]: 5%
CC[C@H](C1CC1)n1cc(Cl)nc(Nc2cc(C)c(OC(F)F)nc2C)c1=O | 0.21 | 100 | 56 |  |  |  |  |  |  |  | 
COC[C@@H](C1CC1)n1cc(Cl)nc(Nc2cc(C)c(OC(F)F)nc2C)c1=O | 0.5 | 84 | 46 | 31 | 42 | 16 | 4.7 | 440 | 48 | 0.008 | 
CC[C@H](C1CC1)n1cc(C#N)nc(Nc2cc(C)c(OC)nc2C)c1=O | 1.7 | 81 | 38 | 53 | 11 | 9 | 3 | 590 | 33 | 0.019 | AUC [17]: 0.24 µM·h; Cmax [18]: 50 nM; bioavailability [19]: 3%; logD [20]: 4.1; solubility [21]: 1 µg/mL (≈ 2.83 µM); solubility [22]: 23 µg/mL (≈ 65.1 µM); pKa [23]: < 2
Cc1cc(Nc2nc(Cl)cn([C@H](C)C3CC3)c2=O)c(C)nc1OC(F)F | 0.3 | 100 | 86 |  |  |  |  |  |  |  | 
COc1nc(C)c(Nc2nc(Cl)cn([C@H](C)C3CC3)c2=O)cc1C | 1.5 | 77 | 55 |  |  |  |  |  |  |  | 
COC[C@@H](C)n1cc(Cl)nc(Nc2cc(C)c(OC(F)F)nc2C)c1=O | 1.6 | 87 | 66 |  |  |  |  |  |  |  | 
COC[C@@H](C1CC1)n1cc(Cl)nc(Nc2cc(C)c(OC)nc2C)c1=O | 1.1 | 40 | 13 |  |  |  |  |  |  |  | 
Cc1cc(Nc2nc(C#N)cn([C@H](C)C3CC3)c2=O)c(C)nc1OC(F)F | 0.82 | 100 | 89 | 36 | 11 | 7.2 | 9.9 | 1400 | 82 | 0.016 | AUC [17]: 4.6 µM·h; Cmax [18]: 560 nM; bioavailability [19]: 38%; remaining at 0.5 h, 10 µM [4]: 88%; Activity [5]: < 1%; Activity [6]: 7%; remaining at 0.5 h, 10 µM [7]: 80%; Activity [8]: < 1%; Activity [9]: 8%
COC[C@H](C1CC1)n1cc(Cl)nc(Nc2cc(C)c(OC)nc2C)c1=O | 1.5 | 48 | 24 | 38 | 19 | 19 | 3 | 510 | 26 | 0.021 | AUC [17]: 1.3 µM·h; Cmax [18]: 180 nM; bioavailability [19]: 11%; logD [20]: 3.9; solubility [21]: 6 µg/mL (≈ 15.8 µM); solubility [22]: 116 µg/mL (≈ 306 µM); pKa [23]: 3.1
COC[C@H](C1CC1)n1cc(Cl)nc(Nc2cc(C)c(OC(F)F)nc2C)c1=O | 0.24 |  | 69 | 36 | 15 | 9.2 | 9 | 1300 | 86 | 0.008 | AUC [17]: 7 µM·h; Cmax [18]: 770 nM; bioavailability [19]: 66%; remaining at 0.5 h, 10 µM [4]: 75%; Activity [5]: 1%; Activity [6]: 5%; remaining at 0.5 h, 10 µM [7]: 42%; Activity [8]: 1%; Activity [9]: 3%
COc1nc(C)c(Nc2nc(C#N)cn([C@H](C)C3CC3)c2=O)cc1C | 10 | 99 | 72 |  |  |  |  |  |  |  | 
COC[C@@H](C1CC1)n1cc(C#N)nc(Nc2cc(C)c(OC(F)F)nc2C)c1=O | 1.4 | 78 | 64 |  |  |  |  |  |  |  | 
